mABHD4 FP: ABHD4 inhibitors, primary screen, biochemical, fluorescence polarization, mouse. purified mABHD4, FP-Rh probe fluorescence polarization. inhibition, % at 8.92 µM. 370,000 tested, 0.54% active. (Lyso)-N-acylphosphatidylethanolamine lipase (Mus musculus), Q8VD66;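 active = inhibition exceeding the mean over every tested compound plus 3 SD, cut at about 30% in these data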;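 note: 0% = plate median of compound wells and 100% = S159A mutant with DMSO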
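Test system: mouse ABHD4 enzyme, wild type. Reagent: FP-Rh fluorescent activity-based probe, added after compound pre-incubation. Timing: pre-incubation 45 min, probe exposure 60 min, at 25 °C. Technique: FP readout, ex 525 nm / em 598 nm. Benchmarks: high control S159A mutant with DMSO, low control median of compound wells.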
PRMT1 FP inh: PRMT1 methyltransferase inhibitors, primary screen, biochemical, fluorescence polarization; Protein arginine N-methyltransferase 1 (Homo sapiens), Q99873; AID 652257, 2013; recombinant PRMT1, activity-based probe fluorescence polarization; 370,000 tested, 1.3% active; inhibition, % at 2.79 µM;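 active = inhibition above about 21% made by adding two undisclosed values, limit read from the data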
TCR CD3 inh: inhibitors of human TCR-CD3 interaction, primary screen, biochemical, fluorescence, TAMRA-labeled TCR probe | T-cell receptor (TCR) | inhibition, % at 9.4 µM | 360,000 tested, 0.37% active; in the data active = inhibition above about 19%;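 note: recombinant mutant TCR 2C K166C tagged with TAMRA read by polarization; 0% = receptor in buffer alone and 100% = receptor with positive control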
HTRA1 inhibitor: HTRA1 serine protease inhibitors, primary screen, biochemical, fluorescence polarization, HTS | Q92743 | recombinant HTRA1, FP-rhodamine activity-based probe | inhibition, % at 5.96 µM | 340,000 tested, 0.5% active; in the data active = inhibition above about 36%;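 note: 0% = enzyme with DMSO and 100% = wells lacking enzyme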
Target sequence (Q92743 whole entry, looked up): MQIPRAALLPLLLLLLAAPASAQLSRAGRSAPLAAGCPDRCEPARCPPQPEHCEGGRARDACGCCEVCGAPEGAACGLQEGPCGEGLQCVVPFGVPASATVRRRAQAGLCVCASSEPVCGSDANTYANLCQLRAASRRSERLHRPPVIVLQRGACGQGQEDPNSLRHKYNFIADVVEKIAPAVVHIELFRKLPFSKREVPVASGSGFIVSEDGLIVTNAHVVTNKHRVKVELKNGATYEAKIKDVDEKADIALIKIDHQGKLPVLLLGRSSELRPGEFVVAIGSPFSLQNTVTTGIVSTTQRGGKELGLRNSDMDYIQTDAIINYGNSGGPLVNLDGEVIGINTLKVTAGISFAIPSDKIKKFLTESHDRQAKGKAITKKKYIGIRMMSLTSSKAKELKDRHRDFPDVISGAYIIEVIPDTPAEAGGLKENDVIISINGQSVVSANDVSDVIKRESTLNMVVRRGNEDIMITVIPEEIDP
SIAE primary: human SIAE inhibitors, primary screen, biochemical, fluorescence polarization, FP-Rh probe, 1536-well HTS; Sialate O-acetylesterase (Homo sapiens), Q9HAT2; SIAE FP-Rh probe binding; inhibition, % at 9.66 µM; 370,000 tested, 0.69% active; AID 1053197, 2014;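 active = inhibition above a cutoff: mean of compounds within the control limits plus 3 SD of those, cut at about 17% in these data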;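 note: 0% = plate median of compound wells and 100% = probe without SIAE protein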
SIAE inh conf: human SIAE inhibitors, retest, confirmation, biochemical, fluorescence polarization, FP-Rh probe, triplicate; shares compounds with SIAE primary; SIAE FP-Rh activity-based probe; inhibition, % at 9.66 µM; 2,300 tested, 13% active; AID 1117263, 2014;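 active = mean inhibition of the replicates above the hit cutoff set in the primary screen, cut at about 17% in these data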;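 note: 0% = SIAE with DMSO and probe and 100% = probe without SIAE; inhibitors lower polarization as more probe stays unbound to SIAE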
* = called active by the depositor; nt = no result shown. A selection: hits, their analogues and other compounds. The true share with any hit is near 2.7%.

SMILES	mABHD4 FP	PRMT1 FP inh	TCR CD3 inh	HTRA1 inhibitor	SIAE primary	SIAE inh conf
OC(c1ccc(CN2CCCCC2)cc1)c1ncc(-c2ccccc2)[nH]1 (stereo not given)	1	-1	-7	nt	24*	-1
CCOC(=O)/C(=C\c1c[nH]c2ccccc12)NC(C)=O	5	-3	-9	2	18*	4
Cc1c(C(=O)O)cccc1[N+](=O)[O-]	-6	-3	-1	7	3	nt
O=C(N/N=C/c1cn(-c2ccccc2)nc1-c1ccccc1)c1ccco1	-14	0	-2	-44	21*	3
Cc1ccc(NC(=O)C2CCN(c3nnc(-n4cccc4)s3)CC2)c(C)c1	5	-4	nt	nt	5	nt
COC(=O)c1sc(N/N=C/c2ccc(C(C)C)cc2)nc1C	4	-2	6	8	23*	7
COC(=O)[C@]12C[C@H](CC(=O)NCC34CC5CC(CC(C5)C3)C4)C(=O)N(Cc3ccc4c(c3)OCO4)C1=C[C@H](C(C)(C)C)O[C@@H]2C	-4	2	-5	nt	2	nt
COc1ccc2c3c([nH]c2c1)C1=NCC[C@]12c1ccccc1N=CN2CC3	7	3	nt	nt	6	nt
COc1cc([N+](=O)[O-])ccc1NC(=O)CSc1n[nH]c(C(C)C)n1	-7	0	4	2	-1	nt
CCOC(=O)C(NC(=O)Nc1ncccn1)(Oc1ccccc1)C(F)(F)F (stereo not given)	5	3	-1	3	24*	3
Cc1cc(/C([O-])=C(/C(=S)Nc2ccc(F)cc2)[n+]2ccccc2)c(C)n1-c1ccc(F)cc1	22	12	2	26	7	nt
CC(Sc1nnc(Nc2ccccc2)s1)C(=O)Nc1nc(-c2ccccc2)cs1 (stereo not given)	-3	-3	-1	-18	22*	5
CCc1ccc(O)c(CNCCNCc2cc(CC)ccc2O)c1	20	1	-1	25	-2	nt
O=C(CNC(=O)c1ccc(Cl)cc1Cl)OCc1cn2cc(Br)ccc2n1	-3	1	2	-1	1	nt
Cc1cccc2c(N=O)c(O)[nH]c12	5	-1	6	35	46*	42*
C=CCn1c(SCC(=O)NCC2CCCO2)nnc1-c1ccncc1 (stereo not given)	-1	4	-4	11	-2	nt
CSc1ccc(CNC(=O)C2CCC(=O)N(CCc3cccc(F)c3)C2)cc1 (stereo not given)	-3	-3	0	4	1	nt
CCOc1cc(/C=C2\N=C(SC)SC2=O)cc([N+](=O)[O-])c1OC(C)=O	nt	nt	nt	20	nt	nt
COc1ccc(CNC(=O)COC(=O)C2CC2C)cc1OC (stereo not given)	5	-1	-2	15	24*	-2
COc1ccc(-n2c(=S)[nH]c3cc(C(=O)Nc4cc(OC)c(OC)c(OC)c4)ccc3c2=O)c(OC)c1	-1	-5	-1	1	17*	2
O=C(NCCCN1CCOCC1)c1cc(-c2cccs2)on1	-1	-1	2	1	21*	6
COc1cc(C(C(=O)NCc2ccccc2)N(C(=O)c2snc(C(N)=O)c2N)C2CCCC2)cc(OC)c1OC (stereo not given)	1	2	0	-1	0	nt
Nc1ccc2nc(-c3cccc(-c4nc5ccc(N)cc5[nH]4)c3)[nH]c2c1	-3	4	-10	8	26*	37*
COC(=O)C1=C(C)N(C)C(=NCc2ccc3c(c2)OCO3)NC1c1cccc(Cl)c1 (stereo not given)	3	1	1	nt	-4	nt
O=C(O)c1cc(NC(=O)c2ccc([N+](=O)[O-])cc2)cc(NC(=O)c2ccc([N+](=O)[O-])cc2)c1	16	-3	5	-2	2	nt
SMILES	mABHD4 FP	PRMT1 FP inh	TCR CD3 inh	HTRA1 inhibitor	SIAE primary	SIAE inh conf
CCCC(=Nc1ccccc1)C1=C(O)C(C(=O)OC)C(C)(C)CC1=O (stereo not given)	6	0	3	5	0	nt
Cc1ccc(-c2nc(Nc3ccc(O)cc3)c3ccccc3n2)cc1	6	0	-1	10	17*	-22
COc1c(CC=C(C)C)cc(C2CC(=O)c3c(O)cc(O)cc3O2)cc1CC=C(C)C (stereo not given)	-29	1	7	-15	-22	nt
N#CCCN(C(=O)COC(=O)CNS(=O)(=O)c1ccc2ccccc2c1)c1ccccc1	2	3	-5	0	23*	4
O=S(=O)(Nc1nc2ccccc2nc1NCc1ccco1)c1ccc(Cl)cc1	-3	10	1	8	-6	nt
O=C(Nc1ccc(N2CCCCC2)cc1)c1ccc([N+](=O)[O-])o1	11	1	-7	16	19*	6
CC(=O)Nc1nnc(SCC(=O)NC(C)(C)C)s1	5	-1	7	-3	21*	-9
C/C(=N\NC(=O)c1ccc([N+](=O)[O-])cc1)c1cc2ccccc2oc1=O	9	-1	6	6	17*	7
CCCCCC(=O)Nc1ccc(-c2csc(N)n2)cc1	3	4	-6	0	18*	-2
C[C@@H]1CN([C@H](C)CO)C(=O)c2cc(Br)cnc2O[C@H]1CN(C)C	5	0	7	9	-3	nt
COc1ccc(C)cc1-n1c(C)cc(C=O)c1C	-2	2	-9	0	0	nt
CCCN(CCC)CC(O)Cn1cc(/C=C/C(=O)c2ccccc2)c2ccccc21 (stereo not given)	5	-8	0	-8	18*	-6
COc1ccc(-c2cc(-c3nnc(SCC(=O)Nc4cccc(Cl)c4C)n3N)[nH]n2)cc1	-3	3	nt	nt	1	nt
COc1cnc(-c2ccccc2)c(-c2ccccc2)n1	-11	4	-2	-3	-5	nt
O=S(N1CCc2ccccc21)C12CC3CC(CC(C3)C1)C2 (stereo not given)	5	-1	2	-3	23*	-2
Cc1ccc(CNC(=O)c2ccc(CS(=O)(=O)c3ccccc3)o2)cc1	5	0	2	-6	2	nt
Cc1ccc(-c2csc(N/N=C/c3ccco3)n2)cc1	9	13	3	9	10	nt
COCCNC(=O)c1cccc(OC2CCN(Cc3cccc(C(C)=O)c3)CC2)c1	-1	-2	-2	6	26*	2
O=C1C(Cl)=C(N2CCCCC2)C(=O)N1Cc1ccccc1	2	-4	8	-10	18*	1
CN1/C(=C\C=O)C(C)(C)c2ccccc21	-16	-1	2	0	-16	nt

Screens from PubChem BioAssay.
